Calls of active or inactive are those of the source. The calls are words filed in the database; no cut-off is given here.
Key:
[1] = molecular target: Transcription factor p65 (Mus musculus) (UniProt Q04207); assay: Downregulation of RANKL-induced p65 nuclear translocation in mouse bone marrow macrophages at 5 to 20 uM after 30 mins by Western blot analysis in presence of M-CSF
Osteoclast [2] = assay: Inhibition of bone resorption in mouse osteoclasts obtained from coculturing mouse calvarial osteoblasts with mouse bone marrow macrophages assessed as inhibition of pit formation at 20 uM after 48 hrs by Mayer's hematoxylin staining based light microscopy; format: functional, cell-based
In short: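 Mature osteoclasts from collagen-gel cocultures (0.1 μM 1α,25-(OH)2D3 or 10 μM PGE2; collagenase release) replated on dentin slices with compound for 48 h. Cells removed, slices stained with Mayer's hematoxylin, pits counted per slice by light microscopy at 100×; three independent experiments.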

[3] = Downregulation of RANKL-induced p38 MAPK phosphorylation in mouse bone marrow macrophages after 15 mins by Western blot analysis in presence of M-CSF
In short: (§1)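 Bone marrow macrophages from tibiae of 4–6-week ICR males, taken as cells adherent after 16–20 h in 50 ng/mL M-CSF. Treated with compound plus RANKL for 15 min, then lysed; phospho and total ERK, JNK and p38 detected by Western blot with ECL.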

Mus musculus [4] = species: Mus musculus; assay: Decrease in 1alpha,25-(OH)2D3-induced RANKL levels in hypercalcemic C57BL/6 mouse serum at […] […] by ELISA method; format: functional, organism-based
In short: (§2)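 C57BL/6 males, 6 weeks old, groups of five; 1α,25-(OH)2D3 given subcutaneously on three consecutive days, then PBS or compound at 25 or 100 μg/kg/day for 3 days; sacrifice on day 8. Serum calcium and phosphate by colorimetric kits, RANKL by ELISA; mean ± SD, Student's t test.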

Calvarial osteoblast [5] = assay: Inhibition of 1alpha,25-(OH)2D3-induced osteoclasts differentiation in mouse calvarial osteoblasts cocultured with mouse bone marrow macrophages incubated for 6 days by TRAP staining based microscopy; format: functional, cell-based
In short: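 Bone marrow cells (1 × 10^7) cocultured 6 days with calvarial osteoblasts (1 × 10^6) in α-MEM with 10% FBS and 0.1 μM 1α,25-(OH)2D3. Cells fixed in formaldehyde and ethanol–acetone, then TRAP-stained; TRAP-positive cells with three or more nuclei counted as osteoclasts.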

[6] = molecular target: T1, NF-kappa-B inhibitor alpha (Mus musculus) (UniProt Q9Z1E3); assay: Downregulation of RANKL-induced IkappaB alpha phosphorylation in mouse bone marrow macrophages at 5 to 20 uM after 30 mins by Western blot analysis in presence of M-CSF
T1 sequence (whole entry): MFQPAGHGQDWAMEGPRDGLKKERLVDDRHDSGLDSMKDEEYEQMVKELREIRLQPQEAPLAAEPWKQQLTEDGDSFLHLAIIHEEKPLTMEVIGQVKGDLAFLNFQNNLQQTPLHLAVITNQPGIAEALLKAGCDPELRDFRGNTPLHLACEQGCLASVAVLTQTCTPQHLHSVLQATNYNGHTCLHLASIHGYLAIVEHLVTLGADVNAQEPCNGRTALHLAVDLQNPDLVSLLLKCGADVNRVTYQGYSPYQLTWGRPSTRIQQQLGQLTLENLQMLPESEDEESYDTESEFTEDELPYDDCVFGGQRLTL

[7] = system: primary calvarial osteoblasts (Mus musculus); assay: Induction of primary calvarial osteoblasts differentiation assessed as […] in alkaline phosphatase activity using p-nitrophenyl phosphate as substrate at 10 to 20 uM after 4 days
Mus musculus [8] = species: Mus musculus; assay: Decrease in 1alpha,25-(OH)2D3-induced calcium levels in hypercalcemic C57BL/6 mouse serum at […] for […]; format: functional, organism-based; in short: as §2
Mus musculus [9] = species: Mus musculus; assay: Decrease in 1alpha,25-(OH)2D3-induced phosphate levels in hypercalcemic C57BL/6 mouse serum at […]/day […]; format: functional, organism-based; in short: as §2
Calvarial osteoblast [10] = assay: Effect on 1alpha,25-(OH)2D3-induced M-CSF mRNA expression in mouse calvarial osteoblasts at 5 and 10 uM after 24 hrs by RT-PCR method; format: functional, cell-based
In short: (§3)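 Calvarial osteoblasts from newborn mice grown 24 h in α-MEM with 10% FBS and 0.1 μM 1α,25-(OH)2D3, with or without compound. Total RNA reverse-transcribed, then PCR for RANKL (587 bp), OPG (720 bp), M-CSF (516 bp) and GAPDH (452 bp) as control. Products run on 2% agarose with ethidium bromide; three independent experiments.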

[11] = system: primary calvarial osteoblasts (Mus musculus); assay: Induction of primary calvarial osteoblasts differentiation assessed as alkaline phosphatase activity at 1 to 20 uM using p-nitrophenyl phosphate as substrate after 7 to 14 days in presence of 1alpha,25-(OH)2D3
Osteoclast [12] = assay: Induction of disruption of 1alpha,25-(OH)2D3/PGE2-induced F-actin ring formation in mouse osteoclasts obtained from coculturing mouse calvarial osteoblasts with mouse bone marrow macrophages at 20 uM after 48 hrs by Alexa Fluor 488-conjugated phalloidin staining based fluorescence microscopy; format: functional, cell-based
In short: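 Bone marrow cells and calvarial osteoblasts cocultured 6–7 days on collagen with 0.1 μM 1α,25-(OH)2D3 or 10 μM PGE2; mature osteoclasts released with 0.2% collagenase (37 °C, 30 min). Treated 48 h, fixed in paraformaldehyde, F-actin rings stained with Alexa Fluor 488-phalloidin and viewed by fluorescence microscopy at 100×.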

[13] = Downregulation of RANKL-induced JNK phosphorylation in mouse bone marrow macrophages after 15 mins by Western blot analysis in presence of M-CSF; in short: as §1
Mus musculus [14] = assay: Decrease in 1alpha,25-(OH)2D3-induced OPG levels in hypercalcemic C57BL/6 mouse serum at 5 to 100 ug/kg/day for 5 days; format: functional, organism-based
[15] = Downregulation of RANKL-induced c-fos levels in mouse bone marrow macrophages at 5 to 20 uM after 24 hrs by Western blot analysis in presence of M-CSF; format: functional, cell-based; conditions: Macrophage
In short: (§4)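 Bone marrow macrophages made with 50 ng/mL M-CSF, exposed to compound and RANKL for 24 h; c-Fos and NFATc1 protein by Western blot, β-actin as loading control, ECL detection.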

[16] = Downregulation of RANKL-induced ERK phosphorylation in mouse bone marrow macrophages after 15 mins by Western blot analysis in presence of M-CSF; in short: as §1
[17] = Cytotoxicity against mouse calvarial osteoblasts assessed as cell viability at 1 to 20 uM after 2 to 4 days by MTT assay; format: cell-based; conditions: calvarial osteoblast
In short: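 Primary calvarial osteoblasts from 1–2-day-old newborn mice (serial collagenase/dispase digests, fractions 2–5) exposed to 1, 5, 10, 20 μM for 2 days, or kept for at least 4 days with medium changed every 2–3 days; viability by MTT. Mean ± SD of three independent experiments.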

Calvarial osteoblast [18] = assay: Effect on 1alpha,25-(OH)2D3-induced OPG mRNA expression in mouse calvarial osteoblasts at 5 and 10 uM after 24 hrs by RT-PCR method; format: functional, cell-based; in short: as §3
[19] = molecular target: Transcription factor p65 (Mus musculus) (UniProt Q04207); assay: Downregulation of RANKL-induced p65 phosphorylation in mouse bone marrow macrophages at 5 to 20 uM after 30 mins by Western blot analysis in presence of M-CSF
[20] = Downregulation of RANKL-induced NFATc1 levels in mouse bone marrow macrophages at 5 to 20 uM after 24 hrs by Western blot analysis in presence of M-CSF; format: functional, cell-based; conditions: Macrophage; in short: as §4
[21] = Downregulation of 1alpha,25-(OH)2D3-induced RANKL mRNA expression in mouse calvarial osteoblasts at 5 and 10 uM after 24 hrs by RT-PCR method; format: functional, cell-based; conditions: Calvarial osteoblast; in short: as §3

Sequence of Transcription factor p65 (Mus musculus) (Q04207 whole entry): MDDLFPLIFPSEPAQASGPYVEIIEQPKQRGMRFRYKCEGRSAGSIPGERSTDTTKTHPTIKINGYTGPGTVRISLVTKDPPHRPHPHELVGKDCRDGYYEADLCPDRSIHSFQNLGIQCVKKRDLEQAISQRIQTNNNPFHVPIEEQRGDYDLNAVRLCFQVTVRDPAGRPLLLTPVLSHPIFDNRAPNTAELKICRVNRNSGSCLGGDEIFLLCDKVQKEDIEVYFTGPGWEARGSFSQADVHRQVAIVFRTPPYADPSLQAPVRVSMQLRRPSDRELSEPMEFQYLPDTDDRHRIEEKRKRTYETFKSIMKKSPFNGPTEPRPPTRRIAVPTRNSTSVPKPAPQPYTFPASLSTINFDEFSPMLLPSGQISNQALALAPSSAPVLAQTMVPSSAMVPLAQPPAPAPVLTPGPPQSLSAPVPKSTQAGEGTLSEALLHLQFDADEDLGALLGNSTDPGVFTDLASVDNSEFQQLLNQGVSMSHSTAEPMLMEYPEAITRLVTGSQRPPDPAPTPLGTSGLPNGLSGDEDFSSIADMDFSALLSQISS

## C=C(C)[C@@H]1CC[C@]2(C)CC[C@]3(C)[C@H](CC[C@@H]4[C@@]5(C)CC[C@H](O)C(C)(C)[C@@H]5CC[C@]43C)[C@@H]12 [LUPEOL]
[1]
  inhibition: Active
Osteoclast [2]
  inhibition: Active
[3]
  inhibition: Dose-dependent effect
Mus musculus [4]
  Activity: Active
Calvarial osteoblast [5]
  inhibition: Active
[6]
  Activity: Active
[7]
  Activity: Active
Mus musculus [8]
  Activity: inactive
Mus musculus [9]
  Activity: inactive
Calvarial osteoblast [10]
  Activity: inactive
[11]
  Activity: inactive
Osteoclast [12]
  Activity: Active
[13]
  inhibition: inactive
Mus musculus [14]
  Activity: inactive
[15]
  Activity: Active
[16]
  inhibition: Dose-dependent effect
[17]
  Activity: Non-toxic
Calvarial osteoblast [18]
  Activity: inactive
[19]
  Activity: Active
[20]
  Activity: Active
[21]
  Activity: Active

Reference: ChEMBL document CHEMBL3797150, “Lupeol Isolated from Sorbus commixta Suppresses 1α,25-(OH)2D3-Mediated Osteoclast Differentiation and Bone Loss in Vitro and in Vivo” (J Nat Prod, 2016)
